Experimental data collected from several papers.
Compare with care: the assays were run in different laboratories.
Target: Serine/threonine-protein kinase WNK4 (WNK4, Homo sapiens, UniProt Q96J92)

CC1CCCN1c1nccc(-c2cnn3ncccc23)n1 (centres unmarked)  remaining binding (binding; 1 µM): 100%
O=C(Nc1c[nH]nc1C(=O)NC1CCNCC1)c1cc(F)cc(F)c1  remaining binding (binding, competition with immobilised ligand; 1 µM): 100%
CC1=C(C#N)[C@@H](c2ccc3[nH]nc(C)c3c2)C(C#N)=C(c2ccc(Cl)cc2)N1  remaining binding (cell-free assay, competition with immobilised ligand; 1 µM): 100%
O=C(NCCCN1CCOCC1)c1ccc(Nc2nccc(-c3cc4ccccc4s3)n2)cc1  remaining binding (binding, competition with immobilised ligand; 1 µM): 71%
CN(C)CC#Cc1ccc(OCCCc2sc(N3CCc4cccc(C(=O)Nc5nc6ccccc6s5)c4C3)nc2C(=O)O)c(F)c1  remaining binding (cell-free assay, competition with immobilised ligand; 1 µM): 81%
C[C@@H]1CCN(c2nccc(-c3cnn4ncccc34)n2)C1  remaining binding (binding; 1 µM): 100%
COc1cnc(Nc2cccc(S(N)(=O)=O)c2)nc1N1CCN(c2ccccc2)CC1  remaining binding (binding, competition with immobilised ligand; 1 µM): 82%
CN(C)c1nccc(-c2cnn3ncccc23)n1  remaining binding (binding; 1 µM): 59%
FC(F)(F)Oc1cccc(-c2cnc3ccc(-c4ccncc4)nn23)c1  remaining binding (binding, competition with immobilised ligand; 5 µM): 100%
CN(c1nccc(-c2cnn3ncccc23)n1)C1CC1  remaining binding (binding; 1 µM): 100%
COc1cccc(CNC(=O)c2nc3scc(COCc4ccc(C(=O)O)cc4)c3c(=O)[nH]2)c1  remaining binding (cell-free assay, competition with immobilised ligand; 1 µM): 100%
N[C@H]1CCN(c2nccc(-c3cnn4ncccc34)n2)C1  remaining binding (binding; 1 µM): 84%
O=C(c1ccc(Nc2ncc(Cl)c(-c3cc4ccccc4s3)n2)cc1)N1CCC(N2CCCC2)CC1  remaining binding (binding, competition with immobilised ligand; 1 µM): 86%
CSc1cccnc1N1CCN(Cc2nc3ccccc3[nH]2)CC1  remaining binding (cell-free assay, competition with immobilised ligand; 1 µM): 91%
Nc1ncc2c(n1)-c1c([nH]c3ccc(C#CC4CC4)cc13)CCCC2  remaining binding (binding, competition with immobilised ligand; 1 µM): 79%
Cc1cnc(Nc2ccc(C(=O)N3CCC(N4CCCC4)CC3)cc2)nc1-c1cc2ccccc2s1  remaining binding (binding, competition with immobilised ligand; 1 µM): 73%
O=C(Nc1cccnn1)N1CC(C/C=C/c2cncc(Oc3ccc(C(F)(F)F)cn3)n2)C1  remaining binding (cell-free assay, competition with immobilised ligand; 1 µM): 0%
c1cnn2ncc(-c3ccnc(N4CCC45COC5)n3)c2c1  remaining binding (binding; 1 µM): 64%
NS(=O)(=O)c1cc(NC(=O)C2(c3ccccc3Cl)CC2)ccc1Oc1cccc(Cl)c1  remaining binding (cell-free assay, competition with immobilised ligand; 1 µM): 81%
c1cncc(-c2cccc(Nc3nccc(NC4CCCCC4)n3)c2)c1  remaining binding (binding, competition with immobilised ligand; 10 µM): 100%
